Source: paper PMC5084670 (Cancer Science, 2016)

Columns and labels:
[1] = cited from earlier work
[2] = tested on: primary human muscle cells; conditions: cited from earlier work
[3] = tested on: murine model of MB with deletion of PTCH1; conditions: cited from earlier work
GLI1 = GLI1 expression in normal skin samples by RT-PCR; format: in vivo, human
How it was run: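 Adult Asian patients with advanced solid tumors took oral test compound once daily in 28-day cycles after a 7-day single-dose run-in. Normal skin was sampled before treatment, at the end of cycle 1, and within 14 days after the last dose. RNA was extracted and analysed by RT-PCR to estimate GLI1 expression as a marker of Hh pathway activation.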

[4] = Pharmacokinetics of sonidegib in plasma; format: in vivo, human; conditions: for Exposure accumulation as the AUC ratio / AUC accumulation: cycle 1 day 15; for AUC(0-t) / Tmax / Cmax: human, plasma, oral; for Tmax: T max; for Cmax: C max

In the case of Cc1c(C(=O)Nc2ccc(N3C[C@@H](C)O[C@@H](C)C3)nc2)cccc1-c1ccc(OC(F)(F)F)cc1 [Sonidegib], the “Commonly reported AE: alopecia” value [1] is listed as 63%, the “Commonly reported AE: asthenia” value [1] is listed as 36% and the “Commonly reported AE: dysgeusia” value [1] is listed as 70%. For the same molecule, the “Commonly reported AE: weight loss” value [1] was 46%, the “Effect on muscle cells” value [2] was “induce muscle contraction and muscle fiber twitching” and the Antitumor activity [3] was “antitumor activity”. For the same molecule, the “Inhibition in GLI1 (normal skin, end of cycle 1 vs before treatment)” value (GLI1; group 1, 400 mg, four patients) was 32–88%, the “Inhibition in GLI1 (normal skin, end of cycle 1 vs before treatment)” value (GLI1; group 1, 600 mg, nine patients) was 73–96% and the “Inhibition in GLI1 (normal skin, end of cycle 1 vs before treatment)” value (GLI1; group 2, 400 mg, six patients) was 6.8–95%. The “Inhibition in GLI1 (normal skin, end of cycle 1 vs before treatment)” value (GLI1; group 2, 600 mg, two patients) was 53–83%, the “GLI1 expression in normal skin samples” value (GLI1; paired samples from 22 patients, all except one patient) was “decreased GLI1 expression” and the Steady state ([4]; both groups) was “not achieved within cycle 1”. For the same molecule, the “Plasma concentration at 168 h after a single dose” value ([4]; both groups at every dose) was “detected”, the “Exposure accumulation as the AUC ratio” value ([4]; group 1, 400 mg) was 4.9 fold and the “Accumulation in trough levels” value ([4]; group 1, 400 mg, cycle 2 day 1 vs 24-h post-dose concentration in run-in) was 12.4 fold. For the same molecule, the “Accumulation in trough levels” value ([4]; group 1, 400 mg, cycle 2 day 22 vs 24-h post-dose concentration in run-in) was 19.6 fold, the “Exposure accumulation as the AUC ratio” value ([4]; group 1, 600 mg) was 4.6 fold and the “Accumulation in trough levels” value ([4]; group 1, 600 mg, cycle 2 day 1 vs 24-h post-dose concentration in run-in) was 14.3 fold. The “Accumulation in trough levels” value ([4]; group 1, 600 mg, cycle 2 day 22 vs 24-h post-dose concentration in run-in) was 19.9 fold, the AUC accumulation ([4]; group 2, 400 mg) was “approximately 4.3 fold” and the Trough accumulation ([4]; group 2, 400 mg, cycle 2 day 1) was 13.9 fold. The Trough accumulation ([4]; group 2, 400 mg, cycle 2 day 22) was 16.3 fold, the AUC accumulation ([4]; group 2, 600 mg) was ~4.2 fold and the Trough accumulation ([4]; group 2, 600 mg, cycle 2 day 1) was 12.3 fold. It also gave a Trough accumulation ([4]; group 2, 600 mg, cycle 2 day 22) of 13.8 fold, an AUC accumulation ([4]; group 2, 800 mg) of ~6.0 fold and an AUC(0-t) ([4]; 400 mg q.d., AUClast, cycle 1, day 15 (last sampling 24 h), group 2, 400 mg q.d., n = 9, geometric mean (% CV)) of 12300 ng·h/mL. The AUC(0-t) ([4]; 400 mg, AUC0–24, pharmacokinetic run-in (single dose), group 1, 400 mg, n = 12, geometric mean (% CV)) was 2010 ng·h/mL, the AUC(0-t) ([4]; 400 mg, AUC0–24, pharmacokinetic run-in (single dose), group 2, 400 mg, n = 12, geometric mean (% CV)) was 2890 ng·h/mL and the Tmax ([4]; 400 mg, cycle 1, day 15, group 1, 400 mg q.d., n = 12, median) was 2 h. It also gave a Tmax ([4]; 400 mg, pharmacokinetic run-in (single dose), group 1, 400 mg, n = 12, median) of 3 h, a Tmax ([4]; 400 mg, pharmacokinetic run-in (single dose), group 2, 400 mg, n = 12, median) of 3 h and an AUC(0-t) ([4]; 600 mg, AUC0–24, pharmacokinetic run-in (single dose), group 1, 600 mg, n = 9, geometric mean (% CV)) of 3330 ng·h/mL. It also gave an AUC(0-t) ([4]; 600 mg, AUC0–24, pharmacokinetic run-in (single dose), group 2, 600 mg, n = 8, geometric mean (% CV)) of 3420 ng·h/mL, a Cmax ([4]; 600 mg, cycle 1, day 15, group 1, 600 mg q.d., n = 8, geometric mean (% CV)) of 1010 ng/mL and a Tmax ([4]; 600 mg, cycle 1, day 15, group 1, 600 mg q.d., n = 8, median) of 2 h. The Tmax ([4]; 600 mg, cycle 1, day 15, group 2, 600 mg q.d., n = 5, median) was 4 h, the Tmax ([4]; 600 mg, pharmacokinetic run-in (single dose), group 1, 600 mg, n = 9, median) was 2 h and the Tmax ([4]; 600 mg, pharmacokinetic run-in (single dose), group 2, 600 mg, n = 8, median) was 3 h. The AUC(0-t) ([4]; 800 mg, AUC0–24, pharmacokinetic run-in (single dose), group 2, 800 mg, n = 4, geometric mean (% CV)) was 3650 ng·h/mL, the Cmax ([4]; 800 mg, cycle 1, day 15, group 2, 800 mg q.d., n = 2, geometric mean (% CV)) was 1230 ng/mL and the Tmax ([4]; 800 mg, pharmacokinetic run-in (single dose), group 2, 800 mg, n = 4, median) was 2 h. For the same molecule, the Tmax ([4]; after a single dose in run-in period and repeated dosing in cycle 1 day 15, both groups) was 2 to 4 h.
